# Source: ChEMBL document CHEMBL1135709, “2,6-Di(omega-aminoalkyl)-2,5,6,7-tetrahydropyrazolo[3,4,5-mn]pyrimido[5,6,1-de]acridine-5,7-diones: novel, potent, cytotoxic, and DNA-binding agents” (J Med Chem, 2002)
# Columns and labels:
# [1] = tested on: HT-29; experiment: In vitro cytotoxic potency against HT-29 (human colon adenocarcinoma) cell line.; format: functional, cell-based
# [2] = tested on: Calf thymus DNA; experiment: CT-DNA binding required to produce a 50% drop in fluorescence of DNA-bound ethidium.; format: nucleic-acid assay; settings: Bos taurus
# How it was run: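 Ethidium displacement from calf thymus DNA in 10 mM Na2HPO4, 10 mM NaH2PO4, 1 mM EDTA, pH 7.0, containing 1.26 μM ethidium bromide and 1 μM CT-DNA. Drug added serially from ~5 mM DMSO stock; 20 °C; fluorescence excitation 546 nm, emission 595 nm. C50 = drug concentration lowering DNA-bound ethidium fluorescence by 50%, mean of three determinations.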
# [3] = tested on: DU-145; experiment: Percent growth of NCI cell line, prostate: DU-145 exposed for 48 hr at 10e-8 concentration; format: functional, Homo sapiens
# How it was run: (§1)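 NCI panel cell lines exposed 48 h to 10^-8, 10^-6 and 10^-4 M drug; read-out is percent growth at each concentration.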
# [4] = tested on: LOX IMVI; experiment: Percent growth of NCI cell line, melanoma: LOX IMVI exposed for 48 hr at 10e-4 concentration; format: functional, Homo sapiens; how it was run: as §1
# [5] = tested on: OVCAR-4; experiment: Percent growth of NCI cell line, ovarian: OVCAR-4 exposed for 48 hr at 10e-4 concentration; format: functional, Homo sapiens; how it was run: as §1
# [6] = tested on: OVCAR-4; experiment: Percent growth of NCI cell line, ovarian: OVCAR-4 exposed for 48 hr at 10e-6 concentration; format: functional, Homo sapiens; how it was run: as §1
# [7] = tested on: MCF7; experiment: Percent growth of NCI cell line, breast: MCF-7 exposed for 48 hr at 10e-8 concentration; format: functional, Homo sapiens; how it was run: as §1
# [8] = tested on: LoVo; experiment: Cytotoxicity activity on LoVo/Dx human adenocarcinoma cell line after 1 hr of drug exposure; format: functional, cell-based
# How it was run: (§2)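 LoVo (sensitive) and LoVo/Dx (resistant) human colon adenocarcinoma cells seeded at 2.5 × 10^5 cells/mL medium; drug solutions added to culture. IC50 = drug concentration inhibiting cell growth by 50%, assays in triplicate.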
# [9] = tested on: 786-0; experiment: Percent growth of NCI cell line, renal: 786-0 exposed for 48 hr at 10e-4 concentration; format: functional, Homo sapiens; how it was run: as §1
# [10] = tested on: SNB-19; experiment: Percent growth of NCI cell line, CNS: SNB-19 exposed for 48 hr at 10e-8 concentration; format: functional, Homo sapiens; how it was run: as §1
# [11] = tested on: DU-145; experiment: Percent growth of NCI cell line, prostate: DU-145 exposed for 48 hr at 10e-4 concentration; format: functional, Homo sapiens; how it was run: as §1
# [12] = Percent growth of NCI cell line, leucemia K562 exposed for 48 hr at 10e-4 concentration; format: functional, Homo sapiens; how it was run: as §1
# [13] = tested on: NCI-H460; experiment: Percent growth of NCI cell line, lung-nsc: NCI-H460 exposed for 48 hr at 10e-8 concentration; format: functional, Homo sapiens; how it was run: as §1
# [14] = tested on: 786-0; experiment: Percent growth of NCI cell line, renal: 786-0 exposed for 48 hr at 10e-8 concentration; format: functional, Homo sapiens; how it was run: as §1
# [15] = Percent growth of NCI cell line, leucemia K562 exposed for 48 hr at 10e-8 concentration; format: functional, Homo sapiens; how it was run: as §1
# [16] = tested on: MCF7; experiment: Percent growth of NCI cell line, breast: MCF-7 exposed for 48 hr at 10e-6 concentration; format: functional, Homo sapiens; how it was run: as §1
# [17] = tested on: DU-145; experiment: Percent growth of NCI cell line, prostate: DU-145 exposed for 48 hr at 10e-6 concentration; format: functional, Homo sapiens; how it was run: as §1
# [18] = tested on: 786-0; experiment: Percent growth of NCI cell line, renal: 786-0 exposed for 48 hr at 10e-6 concentration; format: functional, Homo sapiens; how it was run: as §1
# [19] = tested on: LOX IMVI; experiment: Percent growth of NCI cell line, melanoma: LOX IMVI exposed for 48 hr at 10e-6 concentration; format: functional, Homo sapiens; how it was run: as §1
# [20] = tested on: HCT-15; experiment: Percent growth of NCI cell line, colon: HCT-15 exposed for 48 hr at 10e-4 concentration; format: functional, Homo sapiens; how it was run: as §1
# [21] = tested on: HCT-15; experiment: Percent growth of NCI cell line, colon: HCT-15 exposed for 48 hr at 10e-6 concentration; format: functional, Homo sapiens; how it was run: as §1
# [22] = Percent growth of NCI cell line, leucemia K562 exposed for 48 hr at 10e-6 concentration; format: functional, Homo sapiens; how it was run: as §1
# [23] = tested on: MCF7; experiment: Percent growth of NCI cell line, breast: MCF-7 exposed for 48 hr at 10e-4 concentration; format: functional, Homo sapiens; how it was run: as §1
# [24] = tested on: HCT-15; experiment: Percent growth of NCI cell line, colon: HCT-15 exposed for 48 hr at 10e-8 concentration; format: functional, Homo sapiens; how it was run: as §1
# [25] = tested on: LoVo; experiment: Cytotoxicity activity on LoVo human adenocarcinoma cell line after 1 hr of drug exposure; format: functional, cell-based; how it was run: as §2
# [26] = tested on: LOX IMVI; experiment: Percent growth of NCI cell line, melanoma: LOX IMVI exposed for 48 hr at 10e-8 concentration; format: functional, Homo sapiens; how it was run: as §1
# [27] = tested on: LoVo; experiment: Cytotoxicity activity on LoVo human adenocarcinoma cell line after 144 hr of drug exposure; format: functional, cell-based
# How it was run: (§3)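 LoVo (sensitive) and LoVo/Dx (resistant) human colon adenocarcinoma cells seeded at 2.5 × 10^5 cells/mL medium; drug solutions added to culture.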
# [28] = tested on: SNB-19; experiment: Percent growth of NCI cell line, CNS: SNB-19 exposed for 48 hr at 10e-6 concentration; format: functional, Homo sapiens; how it was run: as §1
# [29] = tested on: SNB-19; experiment: Percent growth of NCI cell line, CNS: SNB-19 exposed for 48 hr at 10e-4 concentration; format: functional, Homo sapiens; how it was run: as §1
# [30] = tested on: OVCAR-4; experiment: Percent growth of NCI cell line, ovarian: OVCAR-4 exposed for 48 hr at 10e-8 concentration; format: functional, Homo sapiens; how it was run: as §1
# [31] = tested on: NCI-H460; experiment: Percent growth of NCI cell line, lung-nsc: NCI-H460 exposed for 48 hr at 10e-4 concentration; format: functional, Homo sapiens; how it was run: as §1
# [32] = tested on: LoVo; experiment: Cytotoxicity activity on LoVo/Dx human adenocarcinoma cell line after 144 hr of drug exposure; format: functional, cell-based; how it was run: as §3
# [33] = tested on: NCI-H460; experiment: Percent growth of NCI cell line, lung-nsc: NCI-H460 exposed for 48 hr at 10e-6 concentration; format: functional, Homo sapiens; how it was run: as §1
compound,measurement,setting,value
CCN(CC)CCn1c(=O)c2ccc3c4c(nn3CCN(CC)CC)c3ccccc3n(c1=O)c24,IC50,[1],29 nM
same,C50,[2],0.051 µM
CN(C)CCn1c(=O)c2ccc3c4c(nn3CCN3CCCC3)c3ccccc3n(c1=O)c24,IC50,[1],9.2 nM
same,C50,[2],0.049 µM
CN(C)CCn1c(=O)c2ccc3c4c(nn3CCN3CCCC3)c3cc([N+](=O)[O-])ccc3n(c1=O)c24,IC50,[1],1.4 nM
same,C50,[2],0.048 µM
COc1ccc2c(c1)c1nn(CCN(C)C)c3ccc4c(=O)n(CCN(C)C)c(=O)n2c4c13,IC50,[1],11 nM
same,Growth,[3],54%
same,Growth,[4],-80%
same,Growth,[5],-82%
same,Growth,[6],-73%
same,Growth,[7],49%
same,IC50,[8],140 nM
same,Growth,[9],-96%
same,Growth,[10],62%
same,Growth,[11],-77%
same,Growth,[12],-81%
same,Growth,[13],9%
same,Growth,[14],28%
same,Growth,[15],47%
same,Growth,[16],-27%
same,Growth,[17],-11%
same,Growth,[18],-26%
same,Growth,[19],-19%
same,C50,[2],0.052 µM
same,Growth,[20],-80%
same,Growth,[21],-31%
same,Growth,[22],-14%
same,Growth,[23],-89%
same,Growth,[24],36%
same,IC50,[25],290 nM
same,Growth,[26],62%
same,IC50,[27],13 nM
same,Growth,[28],-15%
same,Growth,[29],-62%
same,Growth,[30],40%
same,Growth,[31],-95%
same,IC50,[32],1.8 nM
same,Growth,[33],-60%
CN(C)CCCn1c(=O)c2ccc3c4c(nn3CCN(C)C)c3ccccc3n(c1=O)c24,IC50,[1],37 nM
same,C50,[2],0.12 µM
COc1cccc2c1C(=O)c1c(O)c3c(c(O)c1C2=O)C[C@@](O)(C(=O)CO)C[C@@H]3O[C@H]1C[C@H](N)[C@H](O)[C@H](C)O1 [DOXORUBICIN],IC50,[8],9700 nM
same,IC50,[25],860 nM
same,IC50,[27],24 nM
same,IC50,[32],2400 nM
O=C1c2c(O)ccc(O)c2C(=O)c2c(NCCNCCO)ccc(NCCNCCO)c21,C50,[2],0.037 µM
CN(C)CCCn1nc2c3cc(O)ccc3n3c(=O)n(CCN(C)C)c(=O)c4ccc1c2c43,IC50,[1],61 nM
same,C50,[2],0.0066 µM
CN(C)CCCn1c(=O)c2ccc3c4c(nn3CCCN(C)C)c3ccccc3n(c1=O)c24,IC50,[1],135 nM
same,C50,[2],0.56 µM
